The text below walks through data of ChEMBL document CHEMBL4304816, “A Novel Biphenyl-based Chemotype of Retinoid X Receptor Ligands Enables Subtype and Heterodimer Preferences” (ACS Med Chem Lett, 2019).

What all share (type): cell-based
For experiment [1], the target named is T1, Retinoic acid receptor RXR-beta (Homo sapiens) (UniProt P28702).
T1 sequence (whole entry): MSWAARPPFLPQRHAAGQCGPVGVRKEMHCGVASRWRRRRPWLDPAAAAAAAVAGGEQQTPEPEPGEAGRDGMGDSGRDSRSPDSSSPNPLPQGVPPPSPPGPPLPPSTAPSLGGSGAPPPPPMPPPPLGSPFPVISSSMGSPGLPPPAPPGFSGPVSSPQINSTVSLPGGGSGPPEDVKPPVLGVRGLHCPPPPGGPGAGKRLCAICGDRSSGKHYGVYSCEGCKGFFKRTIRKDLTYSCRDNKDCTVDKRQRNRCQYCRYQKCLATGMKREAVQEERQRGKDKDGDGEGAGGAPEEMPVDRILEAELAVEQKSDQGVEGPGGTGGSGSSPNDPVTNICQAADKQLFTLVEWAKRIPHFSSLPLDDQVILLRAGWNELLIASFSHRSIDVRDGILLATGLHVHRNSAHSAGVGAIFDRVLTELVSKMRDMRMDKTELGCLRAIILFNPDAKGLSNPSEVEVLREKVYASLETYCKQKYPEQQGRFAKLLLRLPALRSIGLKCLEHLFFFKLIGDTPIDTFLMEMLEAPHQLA
Nature of the experiment: Agonist activity at Gal4-LBD fused RXRbeta (unknown origin) expressed in HEK293T cells at 10 uM after 14 to 16 hrs by dual-Glo luciferase assay.

The target of experiment [2] is T2, Retinoic acid receptor RXR-alpha (Homo sapiens) (UniProt P19793).
T2 sequence (whole entry): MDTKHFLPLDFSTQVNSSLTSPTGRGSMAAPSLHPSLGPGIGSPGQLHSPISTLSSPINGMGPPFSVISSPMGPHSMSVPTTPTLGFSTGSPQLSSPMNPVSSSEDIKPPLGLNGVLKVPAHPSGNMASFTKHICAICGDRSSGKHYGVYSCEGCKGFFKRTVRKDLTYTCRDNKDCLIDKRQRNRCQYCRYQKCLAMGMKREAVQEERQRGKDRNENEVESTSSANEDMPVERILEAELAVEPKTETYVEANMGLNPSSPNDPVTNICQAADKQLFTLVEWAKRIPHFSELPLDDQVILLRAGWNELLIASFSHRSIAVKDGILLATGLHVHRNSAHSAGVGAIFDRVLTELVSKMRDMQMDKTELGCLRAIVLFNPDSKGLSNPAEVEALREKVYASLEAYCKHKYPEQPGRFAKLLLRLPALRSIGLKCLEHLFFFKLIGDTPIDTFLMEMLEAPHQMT
The experiment can be described thus: Agonist activity at Gal4-LBD fused RXRalpha (unknown origin) expressed in HEK293T cells at 10 uM after 14 to 16 hrs by dual-Glo luciferase assay.

Experiment [3] deals with T3, Retinoic acid receptor RXR-gamma (Homo sapiens) (UniProt P48443).
T3 sequence (whole entry): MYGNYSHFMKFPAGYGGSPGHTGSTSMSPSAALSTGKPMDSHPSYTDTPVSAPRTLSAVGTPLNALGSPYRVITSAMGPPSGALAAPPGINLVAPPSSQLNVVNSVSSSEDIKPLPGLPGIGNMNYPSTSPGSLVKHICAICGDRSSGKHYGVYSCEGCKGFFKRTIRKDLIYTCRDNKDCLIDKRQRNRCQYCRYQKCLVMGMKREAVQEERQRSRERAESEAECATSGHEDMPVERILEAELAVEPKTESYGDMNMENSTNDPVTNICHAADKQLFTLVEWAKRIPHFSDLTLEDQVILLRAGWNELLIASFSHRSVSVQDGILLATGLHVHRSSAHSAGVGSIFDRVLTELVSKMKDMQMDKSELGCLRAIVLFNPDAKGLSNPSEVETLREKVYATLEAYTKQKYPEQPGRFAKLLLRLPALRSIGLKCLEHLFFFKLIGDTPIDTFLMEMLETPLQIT
The experiment can be described thus: Agonist activity at Gal4-LBD fused RXRgamma (unknown origin) expressed in HEK293T cells at 10 uM after 14 to 16 hrs by dual-Glo luciferase assay.

The target of experiment [4] is T2, Retinoic acid receptor RXR-alpha (Homo sapiens). The experiment can be described thus: Agonist activity at Gal4-LBD fused RXRalpha (unknown origin) expressed in HEK293T cells assessed as fold activation after 14 to 16 hrs by dual-Glo luciferase assay relative to untreated control. The method in brief: (§1)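 Gal4-hybrid RXRα/β/γ reporter gene assays in HEK293T cells. Fold activation is the maximal fold activation versus 0.1% DMSO.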

Experiment [5] has as its target T1, Retinoic acid receptor RXR-beta (Homo sapiens). The experiment can be described thus: Agonist activity at Gal4-LBD fused RXRbeta (unknown origin) expressed in HEK293T cells assessed as fold activation after 14 to 16 hrs by dual-Glo luciferase assay relative to untreated control. In short, it runs like this: as §1
Experiment [6] deals with T3, Retinoic acid receptor RXR-gamma (Homo sapiens). Nature of the experiment: Agonist activity at Gal4-LBD fused RXRgamma (unknown origin) expressed in HEK293T cells at 20 uM after 14 to 16 hrs by dual-Glo luciferase assay.
In experiment [7] the target is T4, Retinoic acid receptor RXR-alpha (Homo sapiens, UniProt P19793).
T4 sequence (P19793 whole entry): T2 sequence (whole entry)
The experiment can be described thus: Agonist activity at Gal4-LBD fused RXRalpha (unknown origin) expressed in HEK293T cells after 14 to 16 hrs by dual-Glo luciferase assay. The method in brief: as §1

For experiment [8], the target named is T5, Retinoic acid receptor RXR-beta (Homo sapiens, UniProt P28702).
T5 sequence (P28702 whole entry): T1 sequence (whole entry)
The experiment can be described thus: Agonist activity at Gal4-LBD fused RXRbeta (unknown origin) expressed in HEK293T cells after 14 to 16 hrs by dual-Glo luciferase assay. The method in brief:
as §1

The target of experiment [9] is T1, Retinoic acid receptor RXR-beta (Homo sapiens). The experiment can be described thus: Agonist activity at Gal4-LBD fused RXRbeta (unknown origin) expressed in HEK293T cells at 30 uM after 14 to 16 hrs by dual-Glo luciferase assay.
In experiment [10] the target is T3, Retinoic acid receptor RXR-gamma (Homo sapiens). Nature of the experiment: Agonist activity at Gal4-LBD fused RXRgamma (unknown origin) expressed in HEK293T cells at 30 uM after 14 to 16 hrs by dual-Glo luciferase assay.
Experiment [11] addresses T2, Retinoic acid receptor RXR-alpha (Homo sapiens). Nature of the experiment: Agonist activity at Gal4-LBD fused RXRalpha (unknown origin) expressed in HEK293T cells at 30 uM after 14 to 16 hrs by dual-Glo luciferase assay.
In experiment [12] the target is T6, Retinoic acid receptor RXR-gamma (Homo sapiens, UniProt P48443).
T6 sequence (P48443 whole entry): T3 sequence (whole entry)
The experiment can be described thus: Agonist activity at Gal4-LBD fused RXRgamma (unknown origin) expressed in HEK293T cells after 14 to 16 hrs by dual-Glo luciferase assay. The method in brief:
as §1

For experiment [13], the target named is T3, Retinoic acid receptor RXR-gamma (Homo sapiens). Nature of the experiment: Agonist activity at Gal4-LBD fused RXRgamma (unknown origin) expressed in HEK293T cells assessed as fold activation after 14 to 16 hrs by dual-Glo luciferase assay relative to untreated control. The method in brief: as §1
Experiment [14] deals with T2, Retinoic acid receptor RXR-alpha (Homo sapiens). Nature of the experiment: Agonist activity at Gal4-LBD fused RXRalpha (unknown origin) expressed in HEK293T cells assessed as fold activation at 10 uM after 14 to 16 hrs by dual-Glo luciferase assay relative to untreated control. The method in brief:
as §1

The target in experiment [15] is T3, Retinoic acid receptor RXR-gamma (Homo sapiens). The experiment can be described thus: Agonist activity at Gal4-LBD fused RXRgamma (unknown origin) expressed in HEK293T cells assessed as fold activation at 10 uM after 14 to 16 hrs by dual-Glo luciferase assay relative to untreated control. In short, it runs like this:
as §1

Experiment [16] has as its target T1, Retinoic acid receptor RXR-beta (Homo sapiens). The experiment can be described thus: Agonist activity at Gal4-LBD fused RXRbeta (unknown origin) expressed in HEK293T cells assessed as fold activation at 10 uM after 14 to 16 hrs by dual-Glo luciferase assay relative to untreated control. In short, it runs like this: as §1

Active and inactive are the calls of the source. The calls are words filed in the database; no cut-off is given here.

A word on the EC50: it is the concentration at which the effect is half-maximal. Low readings indicate higher potency in that assay, high ones lower potency in that assay.

As to `CC(C)(C)c1cc(-c2ccc(C(=O)O)cn2)cc(C(C)(C)C)c1`, the outcome in experiment [1], in experiment [2] and in experiment [3] was inactive.

Turning to `CC(C)(C)c1cccc(-c2ccc(C(=O)O)cc2)c1`, the fold change (FC) in experiment [4] worked out at 19; in experiment [5] it was 35. Also, the outcome in experiment [6] was inactive. The values for the EC50 in [7] and in experiment [8] were 18 µM and 12.8 µM, respectively.

Consider `O=C(O)c1ccc(-c2ccccc2)cc1`, for which the outcome in experiment [9], in experiment [10] and in experiment [11] was inactive.

In the case of `Cc1cc(-c2cc(C(C)(C)C)cc(C(C)(C)C)c2)ccc1CC(=O)O`, the figures for the fold change (FC) in [4] and in experiment [5] were 3.5 and 28, respectively. The half-maximal effective concentration (EC50) was 3.5 µM in experiment [7] and 7 µM in [8]. Besides, in experiment [3], the outcome was inactive.

`Cc1cccc(-c2ccc(C(=O)O)cc2)c1`: the outcome in experiment [9], in experiment [10] and in experiment [11] was inactive.

With `COc1cccc(-c2ccc(C(=O)O)cc2)c1`, the outcome in [9], in experiment [10] and in experiment [11] was inactive.

For `CC(C)Oc1cccc(-c2ccc(C(=O)O)cc2)c1`, the fold change (FC) in experiment [4] worked out at 18; in experiment [5], 19. Besides, in experiment [6], the result was inactive. Further, the results for the 50% effective concentration (EC50) in experiment [7] and in experiment [8] were 10.6 µM and 13.4 µM, respectively.

Take `CCc1cc(CC)cc(-c2ccc(C(=O)O)cc2)c1`: the fold change (FC) in experiment [4] turned out to be 11; in experiment [5] it was 33. For the same compound, in experiment [6], the result was inactive. Besides, the concentration for a half-maximal effect (EC50) in experiment [7] worked out at 3.4 µM; in experiment [8], 6.7 µM.

As to `CC(C)(C)c1cc(-c2ccc(CCC(=O)O)cc2)cc(C(C)(C)C)c1`, the figures for the fold change (FC) in experiment [4], in experiment [5] and in [13] were 21, 94 and 17, respectively. The half-maximal effective concentration (EC50) in experiment [12] was determined as 5 µM; in experiment [7] it was 1.5 µM; in experiment [8] it was 2.1 µM.

On to `O=C(O)c1ccc(-c2cc(C(F)(F)F)cc(C(F)(F)F)c2)cc1`, for which the fold change (FC) in experiment [4] stood at 50; in experiment [14], 48; in experiment [5], 122; in experiment [15], 10; in experiment [13], 25; in experiment [16] it was 120. For the same compound, the results for the EC50 in [12], in [7] and in experiment [8] were 12.5 µM, 3.1 µM and 3.7 µM, respectively.

`Cc1cc(C(=O)O)ccc1-c1cc(C(C)(C)C)cc(C(C)(C)C)c1`: the outcome in [1], in experiment [2] and in [3] was inactive.

For `CC(C)c1cccc(-c2ccc(C(=O)O)cc2)c1`, the fold change (FC) in [4] amounted to 28; in experiment [5], 65; in experiment [13], 2.7. The 50% effective concentration (EC50) was 11.6 µM in [12], 14.3 µM in experiment [7] and 16.2 µM in [8].

With `CCOc1cccc(-c2ccc(C(=O)O)cc2)c1`, the fold change (FC) in [4] and in experiment [5] was 11 throughout. Besides, the EC50 in [7] was 22.5 µM; in [8], 30 µM. The outcome in [10] was inactive.

Turning to `COc1cc(OC)cc(-c2ccc(C(=O)O)cc2)c1`, the fold change (FC) in experiment [4] is 4.8. Moreover, the result in [9] and in experiment [10] was inactive. The compound also showed an EC50 in experiment [7] of 25.4 µM.

With `CC(C)(C)c1cc(-c2cccc(C(=O)O)c2)cc(C(C)(C)C)c1`, the fold change (FC) in experiment [4] is 31; in experiment [14], 32; in experiment [5] it was 84; in [15], 4; in [16], 82. The values for the half-maximal effective concentration (EC50) in [7] and in [8] were 3.7 µM and 3.1 µM, respectively. Moreover, the outcome in [3] was inactive.
